Measured values published in ChEMBL document CHEMBL1142957, “Total structure and inhibition of tumor cell proliferation of laxaphycins” (J Med Chem, 2007).
pIC50: −log10 of the molar value.

Tests used:
[1] = Cytotoxicity against human […] cells after 48 hrs by Hoechst 33342 assay; type: cell-based
Summary of the method: (§1)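 Adherent lines in Glutamax MEM with Earle's salts, FCS, vitamins, pyruvate, NEAA, glutamine, gentamycin. Seeded 5 × 10³ cells/well, adhered 16 h, then 48 h continuous exposure in 0.5% DMSO (solvent control). After resazurin read, cells PBS-rinsed and stored at −80 °C. Then thawed and given 30 µg/mL Hoechst 33342 in Tris pH 7.4/EDTA/NaCl buffer, 1 h at 37 °C, fluorescence 360/460 nm (DNA ∝ biomass). Two independent assays in triplicate, mean ± SD.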

MCF7 = assay: Cytotoxicity against human MCF7 cells after 48 hrs by Hoechst 33342 assay; type: cell-based; details: MCF7, 48 h; summary of the method: as §1
CEM-VM1 [2] = assay: Antiproliferative activity against teniposide-resistant CEM/VM1 after 72 hrs in presence of 0.2 uM laxaphycin A; type: functional, cell-based; details: Homo sapiens, CEM-VM1, 72 h
Summary of the method: (§2)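 Leukemic lymphoblasts (parent CCRF-CEM, Pgp-overexpressing CEM/VLB100, topo II-altered CEM/VM-1) grown in RPMI 1640 with 10% FCS and antibiotics, 37 °C, 5% CO2. Serial dilutions in medium added to 2 × 10⁵ cells/mL for 3 days, medium not renewed. Survivors counted on a Coulter counter. Triplicate, averaged.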

DLD-1 [3] = assay: Cytotoxicity against human DLD1cells after 48 hrs by RRT; type: cell-based; details: dld-1, 48 h
Summary of the method: (§3)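 Adherent lines in supplemented Glutamax MEM, 37 °C, 5% CO2. Seeded 5 × 10³ cells/well, adhered 16 h, then treated 48 h continuously, alone or in combination, in 0.5% DMSO (solvent control). Resazurin 25 µg/mL in MEM added, 1 h at 37 °C, fluorescence 530/590 nm. Survival = % of control after blank subtraction; IC50 from concentration–survival curve. Two independent assays in triplicate.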

DLD-1 [4] = assay: Survival of human DLD1 cells at 2 uM after 48 hrs by RRT assay; type: functional
Summary of the method: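 Adherent cells cultured in Glutamax Eagle's MEM with Earle's salts, fetal calf serum, vitamins, pyruvate, nonessential amino acids, glutamine and gentamycin at 37 °C, 5% CO2. Seeded 5 × 10³ cells/well, 16 h adhesion, then 48 h continuous exposure in 0.5% DMSO, alone or combined. Resazurin (25 µg/mL in MEM) added for 1 h at 37 °C, fluorescence 530/590 nm; survival as percentage of solvent controls after blank subtraction; two independent experiments in triplicate, averaged.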

CEM-VM1 [5] = assay: Interaction index, ratio of IC50 for CEM/VM1 cells in presence of 2 uM laxaphycin A/IC50 for CEM/VM1 cells; type: functional, Homo sapiens
[6] = Cytotoxicity against human fibroblasts after 48 hrs by Hoechst 33342 assay; type: cell-based; details: fibroblast; summary of the method: as §1
[7] = Cytotoxicity against vinblastine-resistant CEM/VLB100 cells after 72 hrs; type: cell-based; details: Homo sapiens, CEM/VLB100, 72 h; summary of the method: as §2
CEM-VLB [8] = assay: Interaction index, ratio of IC50 for CEM/VLB100 cells in presence of 1 uM laxaphycin A/IC50 for CEM/VLB100 cells; type: functional, Homo sapiens
CCRF-CEM [9] = assay: Ratio of IC50 for teniposide-resistant CEM/VM1 cells over IC50 for drug-sensitive CCRF-CEM cells; type: functional, Homo sapiens
[10] = Cytotoxicity against human PA1 cells after 48 hrs by RRT; type: cell-based; details: pa-1, 48 h; summary of the method: as §3
[11] = Cytotoxicity against human M4Beu cells after 48 hrs by RRT; type: cell-based; summary of the method: as §3
CCRF-CEM [12] = assay: Antiproliferative activity against drug-sensitive CCRF-CEM cells after 72 hrs in presence of 1 uM laxaphycin A; type: functional, cell-based; details: Homo sapiens; summary of the method: as §2
CEM-VLB [13] = assay: Interaction index, ratio of IC50 for CEM/VLB100 cells in presence of 0.4 uM laxaphycin A/IC50 for CEM/VLB100 cells; type: functional, Homo sapiens
L929 [14] = assay: Cytotoxicity against mouse L929 cells after 48 hrs by RRT; type: cell-based; details: l929, 48 h; summary of the method: as §3
CEM-VLB [15] = assay: Antiproliferative activity against vinblastine-resistant CEM/VLB100 after 72 hrs in presence of 0.2 uM laxaphycin A; type: functional, cell-based; details: Homo sapiens; summary of the method: as §2
CEM-VLB [16] = assay: Interaction index, ratio of IC50 for CEM/VLB100 cells in presence of 2 uM laxaphycin A/IC50 for CEM/VLB100 cells; type: functional, Homo sapiens
CCRF-CEM [17] = assay: Ratio of IC50 for vinblastine-resistant CEM/VLB100 cells over IC50 for drug-sensitive CCRF-CEM cells; type: functional, Homo sapiens
CCRF-CEM [18] = assay: Antiproliferative activity against drug-sensitive CCRF-CEM cells after 72 hrs in presence of 0.2 uM laxaphycin A; type: functional, cell-based; details: Homo sapiens; summary of the method: as §2
CCRF-CEM [19] = assay: Antiproliferative activity against drug-sensitive CCRF-CEM cells after 72 hrs in presence of 0.4 uM laxaphycin A; type: functional, cell-based; details: Homo sapiens; summary of the method: as §2
CEM-VM1 [20] = assay: Antiproliferative activity against teniposide-resistant CEM/VM1 after 72 hrs in presence of 1 uM laxaphycin A; type: functional, cell-based; details: Homo sapiens, CEM-VM1, 72 h; summary of the method: as §2
CEM-VLB [21] = assay: Antiproliferative activity against vinblastine-resistant CEM/VLB100 after 72 hrs in presence of 1 uM laxaphycin A; type: functional, cell-based; details: Homo sapiens; summary of the method: as §2
L929 [22] = assay: Cytotoxicity against mouse L929 cells after 48 hrs by Hoechst 33342 assay; type: cell-based; details: l929, 48 h; summary of the method: as §1
CCRF-CEM [23] = assay: Cytotoxicity against drug-sensitive CCRF-CEM cells after 72 hrs; type: cell-based; details: Homo sapiens; summary of the method: as §2

## CCCCCCC[C@@H]1CC(=O)N[C@@H](C(C)C)C(=O)N[C@@H]([C@@H](O)C(C)C)C(=O)N[C@@H](C)C(=O)N[C@H]([C@@H](O)C(C)C)C(=O)N[C@@H](CCC(N)=O)C(=O)N(C)[C@@H]([C@@H](C)CC)C(=O)N[C@H]([C@@H](O)C(N)=O)C(=O)N[C@@H]([C@@H](C)O)C(=O)N2CCC[C@H]2C(=O)N[C@H](CC(C)C)C(=O)N[C@@H]([C@@H](C)O)C(=O)N1 [LAXAPHYCIN B]
[1]
  Activity: Dose-dependent effect
MCF7
  pIC50: 6.30
CEM-VM1 [2]
  pIC50: 6.14
DLD-1 [3]
  Activity: Dose-dependent effect
DLD-1 [4]
  Activity: 90%
CEM-VM1 [5]
  Ratio IC50: 0.3
[6]
  Activity: Dose-dependent effect
[7]
  pIC50: 5.99
CEM-VLB [8]
  Ratio IC50: 0.35
CCRF-CEM [9]
  Ratio IC50: 1.2
[10]
  Activity: Dose-dependent effect
[11]
  pIC50: 6.40
CCRF-CEM [12]
  pIC50: 6.39
CEM-VLB [13]
  Ratio IC50: 0.56
L929 [14]
  Activity: Dose-dependent effect
CEM-VLB [15]
  pIC50: 6.04
CEM-VLB [16]
  Ratio IC50: 0.32
CCRF-CEM [17]
  Ratio IC50: 0.9
CCRF-CEM [18]
  pIC50: 6.21
CCRF-CEM [19]
  pIC50: 6.30
CEM-VM1 [20]
  pIC50: 6.37
CEM-VLB [21]
  pIC50: 6.44
L929 [22]
  Activity: Dose-dependent effect
CCRF-CEM [23]
  pIC50: 5.95
